The values that follow come from ChEMBL document CHEMBL3044755, “5-Methyl-1,2,3-thiadiazoles synthesized via ugi reaction and their fungicidal and antiviral activities” (J Agric Food Chem, 2010).

Each structure is given as a SMILES string.

Holding throughout (type): functional
One assay concerns Fusarium graminearum. The experiment in a line: Fungicidal activity against Fusarium graminearum at 50 ug/ml by growth inhibition method. Particulars: read-out: GI. A digest of the protocol:
(§1)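 Mycelial growth inhibition on potato dextrose agar. The panel covered Alternaria solani, Botrytis cinerea, Cercospora arachidicola, C. beticola, Colletotrichum lagenarium, Fusarium oxysporum, Gibberella zeae, Puccinia triticina, Phytophthora infestans, Physalospora piricola, Pellicularia sasakii and Rhizoctonia solani.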

The next assay deals with Phytophthora infestans. The assay can be described thus: Fungicidal activity against Phytophthora infestans at 50 ug/ml by growth inhibition method. The settings on record: read-out: GI. A digest of the protocol: as §1
In assay [1] the test system is Botryosphaeria berengeriana. The experiment in a line: Fungicidal activity against Botryosphaeria berengeriana at 50 ug/ml by growth inhibition method. Particulars: read-out: GI. A digest of the protocol:
as §1

The test system of another assay is Alternaria solani. The assay can be described thus: Fungicidal activity against Alternaria solani at 50 ug/ml by growth inhibition method. The settings on record: read-out: GI. A digest of the protocol: as §1
The next assay relates to Rhizoctonia solani. The assay can be described thus: Fungicidal activity against Rhizoctonia solani at 50 ug/ml by growth inhibition method. The settings on record: read-out: GI. A digest of the protocol: as §1
The subject of the next assay is Colletotrichum lagenaria. The experiment in a line: Fungicidal activity against Colletotrichum lagenaria at 50 ug/ml by growth inhibition method. Particulars: read-out: GI. A digest of the protocol:
as §1

A further assay has as its system Puccinia triticina. The experiment in a line: Fungicidal activity against Puccinia triticina at 50 ug/ml by growth inhibition method. Particulars: read-out: GI. A digest of the protocol:
as §1

Assay [2] has as its system Tobacco mosaic virus. The experiment in a line: In vitro antiviral activity against Tobacco mosaic virus (TMV) infected tobacco leaves at 100 ug/ml.
In assay [3] the test system is Tobacco mosaic virus. The assay can be described thus: In vitro antiviral activity against Tobacco mosaic virus (TMV) infected tobacco leaves at 500 ug/ml.
In a further assay the test system is Mycosphaerella arachidis. The assay can be described thus: Fungicidal activity against Mycosphaerella arachidis at 50 ug/ml by growth inhibition method. Particulars: read-out: GI. A digest of the protocol: as §1
The next assay deals with Cercospora beticola. The assay can be described thus: Fungicidal activity against Cercospora beticola at 50 ug/ml by growth inhibition method. The settings on record: read-out: GI. A digest of the protocol:
as §1

In the next assay the test system is Thanatephorus cucumeris. The assay can be described thus: Fungicidal activity against Thanatephorus cucumeris at 50 ug/ml by growth inhibition method. Particulars: read-out: GI. A digest of the protocol: as §1

Usually inhibition stands for the percentage by which the read-out fell short of the control. Low readings indicate little suppression, high ones strong suppression. On to `Cc1ccc(N(C(=O)c2nnsc2C)C(C(=O)NC(C)C)c2cccc(C(F)(F)F)c2)cc1F` (configuration not stated), for which the inhibition of growth at 50 µg/mL with Fusarium graminearum is 36%; in the assay on Phytophthora infestans, 0%; in assay [1], 8%; with Alternaria solani, 0%; in the assay with Rhizoctonia solani, 22%; with Colletotrichum lagenaria it was 14%. For the same compound, the inhibition of growth at 50 µg/mL was 14% in the assay with Puccinia triticina, 27% in the assay with Mycosphaerella arachidis, 25% with Cercospora beticola and 4% with Thanatephorus cucumeris. In the assay with Tobacco mosaic virus [2], this compound registered an inhibition at 100 µg/mL of 19%. In the assay on Tobacco mosaic virus [3], this compound registered an inhibition at 500 µg/mL of 51%.
As to `Cc1ccc(C(C(=O)NC2CCCCC2)N(C(=O)c2nnsc2C)c2ccc(C)c(F)c2)cc1` (configuration not stated), the inhibition of growth at 50 µg/mL in the assay with Fusarium graminearum was found to be 0%; in the assay with Phytophthora infestans, 25%; in assay [1], 8%; in the assay on Alternaria solani, 0%; in the assay with Rhizoctonia solani, 2%; in the assay with Colletotrichum lagenaria, 14%. Also, the inhibition of growth at 50 µg/mL is 0% in the assay on Puccinia triticina, 27% with Mycosphaerella arachidis, 25% with Cercospora beticola and 15% in the assay on Thanatephorus cucumeris. The compound also yielded an inhibition at 100 µg/mL in the assay with Tobacco mosaic virus [2] of 21%. The compound further came in with an inhibition at 500 µg/mL with Tobacco mosaic virus [3] of 53%.
Regarding `Cc1ccc(N(C(=O)c2nnsc2C)C(C(=O)NC2CCCCC2)c2cccc([N+](=O)[O-])c2)cc1F` (configuration not stated), the inhibition of growth at 50 µg/mL in the assay with Fusarium graminearum came out at 0%; in the assay with Phytophthora infestans, 44%; in [1] it was 0%; in the assay on Alternaria solani it was 0%; in the assay with Rhizoctonia solani it was 4%; in the assay on Colletotrichum lagenaria, 0%. Moreover, the inhibition of growth at 50 µg/mL with Puccinia triticina was determined as 0%; in the assay on Mycosphaerella arachidis, 0%; with Cercospora beticola, 25%; in the assay on Thanatephorus cucumeris it was 0%. In the assay with Tobacco mosaic virus [2], this compound had an inhibition at 100 µg/mL of 9%. Besides, the inhibition at 500 µg/mL in the assay on Tobacco mosaic virus [3] turned out to be 57%.
Take `Cc1ccc(N(C(=O)c2nnsc2C)C(C(=O)NC2CCCCC2)c2ccccc2[N+](=O)[O-])cc1F` (configuration not stated): the inhibition of growth at 50 µg/mL is 0% in the assay with Fusarium graminearum; 50% in the assay on Phytophthora infestans; 12% in assay [1]; 0% in the assay on Alternaria solani; 9% in the assay on Rhizoctonia solani; 0% in the assay with Colletotrichum lagenaria. Besides, the inhibition of growth at 50 µg/mL in the assay with Puccinia triticina worked out at 0%; in the assay with Mycosphaerella arachidis it was 27%; in the assay on Cercospora beticola it was 25%; with Thanatephorus cucumeris it was 0%. Moreover, the inhibition at 100 µg/mL in the assay with Tobacco mosaic virus [2] came out at 5%. Besides, 500 µg/mL produced 11% inhibition in the assay on Tobacco mosaic virus [3].
In the case of `Cc1ccc(N(C(=O)c2nnsc2C)C(C(=O)NC2CCCCC2)c2ccccc2)cc1F` (configuration not stated), the inhibition of growth at 50 µg/mL with Fusarium graminearum turned out to be 27%; in the assay with Phytophthora infestans, 38%; in assay [1] it was 69%; in the assay on Alternaria solani it was 25%; in the assay on Rhizoctonia solani, 0%; in the assay with Colletotrichum lagenaria, 0%. Besides, the inhibition of growth at 50 µg/mL came out at 0% in the assay with Puccinia triticina, 18% in the assay on Mycosphaerella arachidis, 0% in the assay with Cercospora beticola and 65% in the assay on Thanatephorus cucumeris. The compound further registered an inhibition at 100 µg/mL with Tobacco mosaic virus [2] of 51%. The compound further yielded an inhibition at 500 µg/mL with Tobacco mosaic virus [3] of 71%.
`Cc1ccc(N(C(=O)c2nnsc2C)C(C(=O)NC(C)C)c2cccc(F)c2)cc1F` (configuration not stated): the inhibition of growth at 50 µg/mL in the assay with Fusarium graminearum was found to be 5%; in the assay with Phytophthora infestans, 19%; in assay [1] it was 0%; in the assay with Alternaria solani, 44%; in the assay on Rhizoctonia solani it was 43%; in the assay on Colletotrichum lagenaria, 57%. For the same compound, the inhibition of growth at 50 µg/mL is 0% in the assay on Puccinia triticina, 27% with Mycosphaerella arachidis, 25% with Cercospora beticola and 0% in the assay on Thanatephorus cucumeris. Moreover, in the assay on Tobacco mosaic virus [2], the inhibition at 100 µg/mL came out at 50%. The compound further gave an inhibition at 500 µg/mL in the assay on Tobacco mosaic virus [3] of 30%.
`Cc1ccc(N(C(=O)c2nnsc2C)C(C(=O)NC(C)C)c2ccccc2O)cc1F` (configuration not stated): the inhibition of growth at 50 µg/mL with Fusarium graminearum came to 50%; in the assay with Phytophthora infestans, 0%; in [1], 19%; with Alternaria solani, 0%; in the assay with Rhizoctonia solani, 26%; in the assay on Colletotrichum lagenaria, 50%. Also, the inhibition of growth at 50 µg/mL came to 0% in the assay with Puccinia triticina, 0% with Mycosphaerella arachidis, 0% in the assay on Cercospora beticola and 41% in the assay on Thanatephorus cucumeris. In the assay on Tobacco mosaic virus [2], 100 µg/mL produced 27% inhibition. Besides, in the assay with Tobacco mosaic virus [3], at 500 µg/mL the inhibition was 56%.
Regarding `Cc1ccc(N(C(=O)c2nnsc2C)C(C(=O)NC2CCCCC2)c2ccccc2C)cc1F` (configuration not stated), the inhibition of growth at 50 µg/mL amounted to 0% in the assay on Fusarium graminearum; 44% with Phytophthora infestans; 0% in assay [1]; 38% in the assay on Alternaria solani; 22% with Rhizoctonia solani; 29% with Colletotrichum lagenaria. In addition, the inhibition of growth at 50 µg/mL in the assay on Puccinia triticina was found to be 0%; in the assay on Mycosphaerella arachidis it was 0%; in the assay with Cercospora beticola it was 25%; in the assay on Thanatephorus cucumeris it was 0%. In the assay with Tobacco mosaic virus [2], this compound showed an inhibition at 100 µg/mL of 13%. The same compound came in with an inhibition at 500 µg/mL in the assay on Tobacco mosaic virus [3] of 35%.
For the compound `Cc1ccc(N(C(=O)c2nnsc2C)C(C(=O)NC2CCCCC2)c2ccc(C(F)(F)F)cc2)cc1F` (configuration not stated), the inhibition of growth at 50 µg/mL came to 9% in the assay on Fusarium graminearum; 0% in the assay with Phytophthora infestans; 0% in assay [1]; 0% in the assay with Alternaria solani; 22% with Rhizoctonia solani; 14% in the assay with Colletotrichum lagenaria. The inhibition of growth at 50 µg/mL in the assay on Puccinia triticina, with Mycosphaerella arachidis, with Cercospora beticola and in the assay with Thanatephorus cucumeris was 0% throughout. Also, in the assay on Tobacco mosaic virus [2], the inhibition at 100 µg/mL is 27%. The compound also returned an inhibition at 500 µg/mL with Tobacco mosaic virus [3] of 36%.
Consider `Cc1ccc(N(C(=O)c2nnsc2C)C(C(=O)NC2CCCCC2)c2ccccc2C(F)(F)F)cc1F` (configuration not stated), for which the inhibition of growth at 50 µg/mL in the assay on Fusarium graminearum is 0%; in the assay on Phytophthora infestans it was 25%; in assay [1], 0%; in the assay with Alternaria solani, 44%; in the assay with Rhizoctonia solani, 4%; in the assay with Colletotrichum lagenaria, 14%. The inhibition of growth at 50 µg/mL came to 0% with Puccinia triticina, 0% in the assay on Mycosphaerella arachidis, 25% in the assay on Cercospora beticola and 0% in the assay with Thanatephorus cucumeris. Moreover, at 100 µg/mL the inhibition in the assay with Tobacco mosaic virus [2] was 31%. The same compound showed an inhibition at 500 µg/mL in the assay with Tobacco mosaic virus [3] of 20%.
For the compound `Cc1ccc(N(C(=O)c2nnsc2C)C(C(=O)NC2CCCCC2)c2ccc(Cl)cc2)cc1F` (configuration not stated), the inhibition of growth at 50 µg/mL came to 0% in the assay on Fusarium graminearum; 6% with Phytophthora infestans; 0% in [1]; 0% with Alternaria solani; 22% in the assay on Rhizoctonia solani; 0% in the assay on Colletotrichum lagenaria. For the same compound, the inhibition of growth at 50 µg/mL with Puccinia triticina is 0%; in the assay with Mycosphaerella arachidis, 18%; in the assay on Cercospora beticola, 13%; in the assay with Thanatephorus cucumeris it was 0%. In the assay with Tobacco mosaic virus [2], this compound had an inhibition at 100 µg/mL of 8%. For the same compound, in the assay on Tobacco mosaic virus [3], testing at 500 µg/mL gave an inhibition of 14%.
